Measured values: ChEMBL document CHEMBL2176998, “Regulation of the Escherichia coli AtoSC two component system by synthetic biologically active 5;7;8-trimethyl-1;4-benzoxazine analogues” (Bioorg Med Chem, 2011)
The source made the active and inactive calls. No cut-off for these calls is given here.

Key:
Escherichia coli [1] = assay: Repression of atoC transcription in Escherichia coli K-12 BW25113 at 1 mM by beta-galactosidase reporter assay; type: functional, organism-based
In short: (§1)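 BW25113 carrying pCPG6 (atoC-lacZ) grown at 37 °C with vigorous shaking in supplemented M9 minimal medium with ampicillin 100 µg/mL. Overnight cultures were diluted 1:15 into medium containing compound at 1 mM, or at 0, 0.25, 0.5, 1.0, 2.5 and 5 mM. Cells were grown to OD600 0.4–0.7, then harvested, washed twice in M9, and assayed for β-galactosidase. The pMLB1034 vector strain served as negative control. Two independent experiments, two clones each.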

[2] = Induction of purified His6-tagged cytosolic AtoS autophosphorylation preincubated at 1 mM for 15 mins before […] addition after 30 mins by autoradiography
In short: (§2)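 Purified His6-tagged cytoAtoS (7 µM) was preincubated 15 min at room temperature with compound at 1 mM final in 50 mM Tris-HCl pH 7.6, 10 mM MgCl2, 100 mM KCl, 1 mM DTT, 10 mM NaF. Reactions were stopped with SDS loading buffer, resolved on 12% SDS–PAGE and autoradiographed.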

Escherichia coli [3] = assay: Repression of atoDAEB transcription in Escherichia coli K-12 BW25113 at 1 mM by beta-galactosidase reporter assay; type: functional, organism-based
In short: (§3)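 BW25113 carrying pCPG5 (atoA-lacZ, atoDAEB promoter) grown at 37 °C in supplemented M9 minimal medium with 1 mM compound. Overnight cultures were diluted 1:15 and grown to OD600 0.4–0.7. Cells were washed twice in M9, then β-galactosidase activity was read. Plasmid pMLB1034 served as negative control.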

Escherichia coli [4] = assay: Induction of atoDAEB transcription in Escherichia coli K-12 BW25113 at 1 mM by beta-galactosidase reporter assay; type: functional, organism-based; in short: as §3
Escherichia coli [5] = assay: Induction of atoC transcription in Escherichia coli K-12 BW25113 at 1 mM by beta-galactosidase reporter assay; type: functional, organism-based; in short: as §1
Escherichia coli [6] = assay: Reduction in AtoC protein level in Escherichia coli K-12 BW25113 harboring pUC-Az plasmid at 5 mM by immunoblot method
Nucleic Acid [7] = assay: Effect on atoS promoter activity in Escherichia coli K-12 BW25113 at 1 to 2.5 mM by beta-galactosidase reporter assay; type: nucleic-acid assay
In short: (§4)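 BW25113 carrying pCPG4 (atoS-lacZ) or pCPG5 (atoA-lacZ), in supplemented M9 at 37 °C. Overnight cultures were diluted 1:15 into medium with compound at 1.0 or 2.5 mM and grown to OD600 0.4–0.7. Cells were harvested, washed twice in M9 and assayed for β-galactosidase. The pMLB1034 strain served as negative control.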

[8] = Stimulation of recombinant purified His6-tagged cytosolic AtoS oligomers assessed as reduction in dimeric form at 1 mM using glutaraldehyde by SDS-PAGE analysis
In short: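 It was then cross-linked 30 min at 25 °C with 0.1% glutaraldehyde. The reaction was stopped with 2× SDS loading buffer and boiling, run on 8.5% SDS–PAGE and immunoblotted with anti-His (1:500).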

[9] = Induction of purified His6-tagged cytosolic AtoS kinase activity preincubated at 1 mM for 15 mins before […] addition after 30 mins by autoradiography; in short: as §2
Escherichia coli [10] = assay: Induction of atoC transcription in Escherichia coli K-12 BW25113 by beta-galactosidase reporter assay; type: functional, organism-based; in short: as §1
Nucleic Acid [11] = assay: Activation of atoDAEB promoter activity in Escherichia coli K-12 BW25113 harboring plasmid containing atoA-lacz at 0.1 to 2.5 mM by beta-galactosidase reporter assay in presence of 2.5 mM acetoacetate; type: nucleic-acid assay
In short: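 BW25113/pCPG5 (atoA-lacZ) grown in modified M9 mineral medium with no acetoacetate or with 2.5 or 10 mM acetoacetate. Compound was added at 0.1, 0.5, 1.0 or 2.5 mM after 1:15 dilution of overnight cultures. Cells were grown to OD600 0.4–0.7, washed twice in M9 and assayed for β-galactosidase.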

Escherichia coli [12] = assay: Reduction in AtoS protein level in Escherichia coli K-12 BW25113 grown to OD600 0.5 to 0.6 at 2.5 mM by immunoblot method; type: functional, organism-based
In short: (§5)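 BW25113 carrying pUC-Az (atoS, atoC) grown in supplemented M9 with compound at 1.0 or 2.5 mM, added at the start of growth. Cultures were harvested at OD600 0.5–0.6. Whole-cell extracts in SDS loading buffer (15 µL) were boiled and run on SDS–PAGE, then immunoblotted with affinity-purified rabbit polyclonal anti-AtoC or anti-AtoS. BW28878, lacking AtoS/AtoC, was the negative control.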

Nucleic Acid [13] = assay: Activation of atoDAEB promoter activity in Escherichia coli K-12 BW25113 harboring plasmid containing atoA-lacz by beta-galactosidase reporter assay in presence of 2.5 mM acetoacetate
Nucleic Acid [14] = assay: Effect on atoDAEB promoter activity in Escherichia coli K-12 BW25113 at 1 to 2.5 mM by beta-galactosidase reporter assay; type: nucleic-acid assay; in short: as §4
Escherichia coli [15] = assay: Increase in AtoC protein level in Escherichia coli K-12 BW25113 grown to OD600 0.5 to 0.6 at 1 to 2.5 mM by immunoblot method; type: functional, organism-based; in short: as §5
Escherichia coli [16] = assay: Increase in DnaK protein level in Escherichia coli K-12 BW25113 by Western blot method; type: functional, organism-based
Escherichia coli [17] = assay: Reduction in AtoS protein level in Escherichia coli K-12 BW25113 at 1 to 5 mM by immunoblot method; type: functional, organism-based
In short: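 BW25113/pUC-Az grown in supplemented M9 with various compound concentrations. Half of each dose was added at OD600 0.2 and half at 0.4, and growth continued to OD600 0.9. Total extracts (15 µL) were run on 10% SDS–PAGE and immunostained with anti-AtoC (1:500) or anti-AtoS (1:1000). BW28878 was the negative control.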

Nucleic Acid [18] = assay: Activation of atoC promoter in Escherichia coli K-12 BW25113 by beta-galactosidase reporter assay; type: nucleic-acid assay; in short: as §1
Escherichia coli [19] = assay: Effect on AtoS protein level in Escherichia coli K-12 BW25113 grown to OD600 0.5 to 0.6 at 1 mM by immunoblot method; type: functional, organism-based; in short: as §5
Escherichia coli [20] = assay: Effect on HSP60 protein level in Escherichia coli K-12 BW25113 harboring plasmid containing atoC-lacZ at 0.25 to 5 mM by Western blot method; type: functional, organism-based

Structure (SMILES)	Activity [2]	Activity (Escherichia coli [3])	Activity (Escherichia coli [4])	Activity (Escherichia coli [5])	further results
Cc1c(C)c2c(c(C)c1Cl)NCCO2	inactive	Active	–	–	Activity (Escherichia coli [1]): Active
Cc1c(C)c2c(c(C)c1Cl)NCC(c1ccccc1)O2 (stereo unspecified)	inactive	–	Active	Active	–
COc1ccc(-c2c(C)c(C)c3c(c2C)NCCO3)cc1	–	–	inactive	Active	–
Cc1c(C)c2c(c(C)c1Br)NCCO2	inactive	Active	inactive	inactive	–

The next lines start with results.

Activity [2]	Structure (SMILES)	Activity (Escherichia coli [3])	Activity (Escherichia coli [4])	Activity (Escherichia coli [5])	further results
Active	Cc1cc(C)c2c(c1C)OCCN2	Active	–	Active	Activity (Escherichia coli [6]): Active; Activity (Nucleic Acid [7]): inactive; Activity [8]: Active; Activity [9]: Active; Activity (Escherichia coli [10]): Dose-dependent effect; Activity (Nucleic Acid [11]): Active; Activity (Escherichia coli [12]): Active; Activity (Nucleic Acid [13]): Active; Activity (Nucleic Acid [14]): inactive; Activity (Escherichia coli [15]): Active; Activity (Escherichia coli [16]): Dose-dependent effect; Activity (Escherichia coli [17]): Active; Activity (Nucleic Acid [18]): Dose-dependent effect; Activity (Escherichia coli [19]): inactive; Activity (Escherichia coli [20]): inactive
inactive	COc1ccc(C2CNc3c(C)cc(C)c(C)c3O2)cc1 (stereo unspecified)	–	Active	Active	–
inactive	COc1ccc(C2COc3c(C)c(C)cc(C)c3N2)cc1 (stereo unspecified)	–	Active	–	Activity (Escherichia coli [1]): Active
